According to ChEMBL document CHEMBL1137629, “Antiproliferative effect of dihydroxyacetone on Trypanosoma brucei bloodstream forms: cell cycle progression, subcellular alterations, and cell death” (Antimicrob Agents Chemother, 2007):
The source made the active and inactive calls. The rule behind the calls is not given here.

Tests used:
Trypanosoma brucei [1] = test: Effect on morphological changes in Trypanosoma brucei bloodstream form assessed as presence of glycosomes at 3 mM after 24 hrs by transmission electron microscopy; assay type: functional, organism-based
How it was run: (§1)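 Parasites exposed 24 h to 3 mM DHA. 10⁸ cells fixed 1 h at 4°C in 2% glutaraldehyde in 0.2 M sodium cacodylate with 0.12 M sucrose, held overnight in buffer, postfixed in 1.5% osmium tetroxide and stained with 0.5% uranyl acetate. Dehydrated in ethanol, cleared in propylene oxide, embedded in Agar 100. Sections stained with 5% uranyl acetate and 0.4% lead citrate for TEM. Rapamycin (5 μM) served as the autophagy positive control.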

Trypanosoma brucei [2] = test: Effect on morphological changes in Trypanosoma brucei bloodstream form assessed as increase in cisternal and vesicular structures within cytosol at 3 mM after 24 hrs by transmission electron microscopy; assay type: functional, organism-based; how it was run: as §1
Trypanosoma brucei [3] = test: Effect on morphological changes in Trypanosoma brucei bloodstream form assessed as presence of one or two nucleus at 3 mM after 24 hrs by transmission electron microscopy; assay type: functional, organism-based; how it was run: as §1
Trypanosoma brucei [4] = test: Effect on morphological changes in Trypanosoma brucei bloodstream form assessed as presence of kinetoplast at 5 mM after 20 hrs by scanning electron microscopy; assay type: functional, organism-based
How it was run: (§2)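 Cells grown 20 h with 5 mM DHA. Fixed and stained as for TEM (glutaraldehyde, osmium tetroxide, uranyl acetate), then dehydrated through 50, 75, 95 and 100% ethanol. Critical-point dried and gold-palladium sputter-coated for scanning electron microscopy.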

Trypanosoma brucei [5] = test: Trypanocidal activity against Trypanosoma brucei bloodstream form at 5 mM up to 24 hrs by spectrophotometry; assay type: functional
How it was run: (§3)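 Proliferation measured in complete medium (33 mM glucose, 15% serum) with a range of DHA concentrations. Cell density followed over 24 h. Triplicate, SD.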

Trypanosoma brucei [6] = test: Effect on morphological changes in Trypanosoma brucei bloodstream form assessed as presence of more than one flagellum at 3 mM after 24 hrs by transmission electron microscopy; assay type: functional, organism-based; how it was run: as §1
Trypanosoma brucei [7] = test: Effect on cell cycle of Trypanosoma brucei bloodstream form assessed as induction of necrosis at 3 mM after 24 hrs using propidium iodide staining by FACS analysis; assay type: functional
How it was run: (§4)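 Bloodstream forms exposed 24 h at 37°C, 5% CO₂. Cells at 2 × 10⁶/ml incubated 10 min with propidium iodide (5 μg/ml), and uptake read by flow cytometry as a measure of membrane integrity. Digitonin (6 μM) served as the necrosis positive control.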

Trypanosoma brucei [8] = test: Induction of apoptosis-like programmed cell death in Trypanosoma brucei bloodstream form assessed as phosphatidylserine exposure in outer leaflet of plasma membrane at 1 mM after 24 hrs by V-Fluos staining staining; assay type: functional
How it was run: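 After 24 h DHA exposure of axenic bloodstream-form T. brucei MITat 1.2 (EATRO 427; 37°C, 5% CO₂), cells were washed in HEPES buffer (10 mM, pH 7.4, 140 mM NaCl, 5 mM CaCl₂). They were then stained with annexin V-Fluos for 15 min at 4°C and analysed by flow cytometry.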

Trypanosoma brucei [9] = test: Effect on cell cycle of Trypanosoma brucei bloodstream form assessed as DNA content at 2 mM after 24 hrs using propidium iodide staining by FACS analysis; assay type: functional
How it was run: (§5)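 T. brucei bloodstream forms (MITat 1.2, strain EATRO 427), axenic culture at 37°C, 5% CO₂. Treated 24 h. At least 5 × 10⁵ cells washed in PBS, lysed hypotonically 30 min at room temperature in 10 mM phosphate buffer pH 7.4 with 6 μM digitonin. Nuclei stained with propidium iodide (10 μg/ml final) and analysed by flow cytometry for G₁/S/G₂ distribution and degraded DNA.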

Trypanosoma brucei [10] = test: Effect on cell cycle of Trypanosoma brucei bloodstream form assessed as DNA content at 1 mM after 24 hrs using propidium iodide staining by FACS analysis; assay type: functional; how it was run: as §5
Trypanosoma brucei [11] = test: Effect on morphological changes in Trypanosoma brucei bloodstream form assessed as presence of more than one flagellum at 5 mM after 20 hrs by scanning electron microscopy; assay type: functional, organism-based; how it was run: as §2
Trypanosoma brucei [12] = test: Induction of apoptosis-like programmed cell death in Trypanosoma brucei bloodstream form assessed as loss of mitochondrial-membrane potential at 1 mM after 24 hrs by TMRE staining; assay type: functional
How it was run: (§6)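 T. brucei MITat 1.2 (EATRO 427) bloodstream forms were grown axenically at 37°C, 5% CO₂ and exposed to DHA for 24 h. Cells at 10⁶/ml were stained with 25 nM TMRE in culture medium for 30 min at 37°C and read at once by flow cytometry. Depolarization control: valinomycin 100 nM. Lower fluorescence signifies lost membrane potential.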

Trypanosoma brucei [13] = test: Effect on cell cycle of Trypanosoma brucei bloodstream form assessed as DNA content at 3 mM after 24 hrs using propidium iodide staining by FACS analysis; assay type: functional; how it was run: as §5
Trypanosoma brucei [14] = test: Effect on cell cycle of Trypanosoma brucei bloodstream form assessed as increase in cells with two nuclei and two kinetoplasts at 1 to 3 mM using DAPI staining by phase-contrast microscopy; assay type: functional, organism-based
How it was run: (§7)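 Bloodstream forms (MITat 1.2, EATRO 427) grown 24 h with or without DHA. Aliquots washed twice in PBS, resuspended, placed on slides and fixed with methanol. Stained 5 min with DAPI (0.1 μg/ml final), then washed. Phase-contrast and fluorescence images scored for nucleus/kinetoplast numbers (1N1K, 1N2K, 2N2K, 2N1K, abnormal). n = 4, Student's t test, SD.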

Trypanosoma brucei [15] = test: Effect on morphological changes in Trypanosoma brucei bloodstream form assessed as presence of more than one flagellum after 24 hrs using DAPI staining by phase-contrast microscopy; assay type: functional, organism-based; how it was run: as §7
Trypanosoma brucei [16] = test: Induction of necrosis in Trypanosoma brucei bloodstream form assessed as death of total cell population at > 4 mM up to 24 hrs using propidium iodide staining by FACS analysis
Trypanosoma brucei [17] = test: Induction of apoptosis-like programmed cell death in Trypanosoma brucei bloodstream form assessed as loss of mitochondrial-membrane potential at 5 uM after 24 hrs by TMRE staining; assay type: functional
Trypanosoma brucei [18] = test: Trypanocidal activity against Trypanosoma brucei bloodstream form at 4 mM up to 24 hrs by spectrophotometry; assay type: functional; how it was run: as §3
Trypanosoma brucei [19] = test: Trypanocidal activity against Trypanosoma brucei bloodstream form at < 1 mM; assay type: functional, organism-based
Trypanosoma brucei [20] = test: Induction of programmed cell death in Trypanosoma brucei bloodstream form assessed as death of total cell population at > 4 mM up to 24 hrs using propidium iodide staining by FACS analysis
Trypanosoma brucei [21] = test: Effect on cell cycle of Trypanosoma brucei bloodstream form assessed as induction of necrosis at 4 mM after 24 hrs using propidium iodide staining by FACS analysis; assay type: functional; how it was run: as §4
Trypanosoma brucei [22] = test: Effect on morphological changes in Trypanosoma brucei bloodstream form assessed as presence of myelin-like structures at 3 mM after 24 hrs by transmission electron microscopy; assay type: functional, organism-based; how it was run: as §1
Trypanosoma brucei [23] = test: Induction of apoptosis-like programmed cell death in Trypanosoma brucei bloodstream form assessed as loss of mitochondrial-membrane potential at 3 mM after 24 hrs by TMRE staining; assay type: functional; how it was run: as §6
Trypanosoma brucei [24] = test: Trypanocidal activity against Trypanosoma brucei bloodstream form assessed as decrease in cell viability at 1 mM up to 40 mins by spectrophotometry; assay type: functional, organism-based
How it was run: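 Viability as a carbon source. Bloodstream forms incubated in basic medium lacking glucose and serum: unsupplemented, with 1 mM glucose, or with 1 mM DHA. Cell density and motility followed over time. Triplicate, SD.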

O=C(CO)CO [DIHYDROXYACETONE] was tested, and the Activity (Trypanosoma brucei [1]) was “Active”, the Activity (Trypanosoma brucei [2]) was “Active” and the Activity (Trypanosoma brucei [3]) was “Active”. The Activity (Trypanosoma brucei [4]) was “inactive”, the Activity (Trypanosoma brucei [5]) was 100% and the Activity (Trypanosoma brucei [6]) was “Active”. It also gave an Activity (Trypanosoma brucei [7]) of 9.9%, an Activity (Trypanosoma brucei [8]) of 6.3% and an Activity (Trypanosoma brucei [9]) of 9%. For the same compound, the Activity (Trypanosoma brucei [10]) was 4.5%, the Activity (Trypanosoma brucei [11]) was “Active” and the Activity (Trypanosoma brucei [12]) was 4.9%. For the same compound, the Activity (Trypanosoma brucei [13]) was 8%, the Activity (Trypanosoma brucei [14]) was “Active” and the Activity (Trypanosoma brucei [15]) was “Dose-dependent effect”. For the same compound, the Activity (Trypanosoma brucei [16]) was “Active”, the Activity (Trypanosoma brucei [17]) was 31.4% and the Activity (Trypanosoma brucei [18]) was 100%. For the same compound, the Activity (Trypanosoma brucei [19]) was “Active”, the Activity (Trypanosoma brucei [20]) was “Active” and the Activity (Trypanosoma brucei [21]) was 12.9%. For the same compound, the Activity (Trypanosoma brucei [22]) was “Active”, the Activity (Trypanosoma brucei [23]) was 12.3% and the Activity (Trypanosoma brucei [24]) was “inactive”.
